From ChEMBL document CHEMBL2086260, “Cytotoxic prenylated acetophenone dimers from Acronychia pedunculata” (J Nat Prod, 2012) come the findings set out here.

One data set has as its system DU-145. The experiment in a line: Cytotoxicity against human DU145 cells after 48 hrs by […]. To be noted: for IC50: DU-145, 48 h. The data set is classed as functional, cell-based. The essentials: (§1)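 Cells from ATCC, grown in RPMI 1640 with 10% heat-inactivated FBS and 1% penicillin/streptomycin. Seeded at 5000 cells/well and incubated overnight, then exposed to graded compound concentrations or DMSO vehicle for 48 h. Viability was read by MTS reagent absorbance at 490 nm and normalized to vehicle. Each experiment was run in triplicate or quadruplicate; values are means ± SD.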

The test system of another data set is A2058. Description: Cytotoxicity against human A2058 cells after 48 hrs by […]. The data set is classed as functional, cell-based. As to conditions: for IC50: A2058, 48 h. The essentials: as §1
The test system of a further data set is NHDF. Description: Cytotoxicity against human NHDF cells after 48 hrs by […]. The data set is classed as cell-based. To be noted: for IC50: Homo sapiens, NHDF; for inhibition (INH): human, nhdf. The essentials: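 Normal human dermal fibroblasts were grown in DMEM with 10% FBS. Seeded at 5000 cells/well and incubated overnight, then exposed to compounds or DMSO vehicle for 48 h. Viability was read by MTS absorbance at 490 nm and normalized to vehicle. Each experiment was run in triplicate or quadruplicate.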

As a reminder, the IC50 is the concentration needed to halve the response being measured.

The structures appear in SMILES notation.

As to `COc1c(CC=C(C)C)c(O)c(C(CC(C)C)c2c(O)c(C(C)=O)c(O)c3c2OC(C(C)(C)O)C3)c(O)c1C(C)=O` (stereo not given) [ACROFOLIONE A], in the data set on DU-145, the inhibition entry was “Dose-dependent effect” and the IC50 was more than 5 µM. In the data set with A2058, the inhibition result was “Dose-dependent effect” and inhibition was half-maximal at 4.2 µM (IC50). In the data set on NHDF, the IC50 is more than 5 µM and the “inhibition (INH)” value is “Dose-dependent effect”.

As for `C=C(C)C(O)Cc1c(O)c(C(C)=O)c(O)c(C(CC(C)C)c2c(O)c(CC=C(C)C)c(OC)c(C(C)=O)c2O)c1O` (stereo not given) [ACROVESTENOL], in the data set on DU-145, the inhibition result is “Dose-dependent effect” and half-maximal inhibition (IC50) required 2.7 µM. For the same compound, in the data set with A2058, the inhibition entry was “Dose-dependent effect” and 2.8 µM corresponded to half-maximal inhibition (IC50). Further, in the data set with NHDF, the IC50 was more than 5 µM and the “inhibition (INH)” value is “Dose-dependent effect”.

As for `COc1c(CC=C(C)C)c(O)c([C@H](CC(C)C)c2c(O)c(CC=C(C)C)c(O)c(C(C)=O)c2O)c(O)c1C(C)=O` [ACROVESTONE], the inhibition result in the data set on DU-145 and in the data set with A2058 was “Dose-dependent effect” throughout. Also, the IC50 in the data set on DU-145 is 0.93 µM; with A2058, 0.38 µM; in the data set on NHDF, more than 5 µM. Further, the “inhibition (INH)” value in the data set with NHDF is “Dose-dependent effect”.

`CNC(=O)c1cc(Oc2ccc(NC(=O)Nc3ccc(Cl)c(C(F)(F)F)c3)cc2)ccn1` [SORAFENIB]: the IC50 came to 5.1 µM in the data set on DU-145 and 3.8 µM in the data set with A2058.
